# Results of several laboratories.
# Each line is one published result; the experiments were not run side by side.
# RPS6KA6: Ribosomal protein S6 kinase alpha-6 (RPS6KA6, Homo sapiens, UniProt Q9UK32)
# RPS6KA6 C-terminal kinase domain: Ribosomal protein S6 kinase alpha-6, C-terminal kinase domain (RPS6KA6, Homo sapiens, UniProt Q9UK32)
# RPS6KA6 N-terminal kinase domain: Ribosomal protein S6 kinase alpha-6, N-terminal kinase domain (RPS6KA6, Homo sapiens, UniProt Q9UK32)
SMILES,target,effect on,mode,method,tested at,endpoint,value
CC/C(=N\NC(=O)C(C)Nc1ccccc1)c1ccc(O)c(C)c1O (stereo not shown),RPS6KA6,enzyme activity,inhibitor,,0.1 µM,inhibition,28.6%
Cc1sc(C(=O)NC2COC2)cc1-n1cc(NC(=O)Nc2c(F)cccc2Cl)cn1,RPS6KA6,enzyme activity,inhibitor,,10 µM,remaining activity,116%
CN1CCC2(CC1)NC(=O)c1c(c3ccc(Cl)c(Cl)c3n1C)C2C#N (racemic),RPS6KA6,thermal stability,,DSF,10 µM,ΔTm,0 °C
Cn1nc(C(=O)NCc2ccc(C(=O)O)cc2)cc1-c1ccc2[nH]ccc2c1,RPS6KA6 C-terminal kinase domain,cell-free assay,,competition with immobilised ligand,0.1 µM,remaining binding,85%
Cc1ccc(NC(=O)c2ccc(C)c(C(F)(F)F)c2)cc1C#Cc1nn(C2CCC(O)CC2)c2ncnc(N)c12 (stereo not shown),RPS6KA6,cell-free assay,,,10 µM,remaining signal,44%
Cc1ccc(Nc2nccc(N(C)c3ccc4c(C)n(C)nc4c3)n2)cc1S(N)(=O)=O,RPS6KA6,enzyme activity,inhibitor,,0.5 µM,remaining activity,96.8%
COc1cc2ncnc(Nc3ccc(Oc4ccccc4)cc3C)c2cc1OC,RPS6KA6,enzyme activity,inhibitor,,1 µM,inhibition,7%
Cn1cc(Cl)c2c(Oc3c(F)cc(Nc4cc(Cl)nc(N)n4)cc3F)ccnc21,RPS6KA6 C-terminal kinase domain,cell-free assay,,competition with immobilised ligand,0.1 µM,remaining binding,100%
C[C@H]1CCN(c2nccc(-c3cnn4ncccc34)n2)C1,RPS6KA6 C-terminal kinase domain,binding,,competition with immobilised ligand,1 µM,remaining binding,84%
Cc1nc(C2CCN(C(=O)c3ccc(OC(F)(F)F)cc3N)CC2)c2ncc(N3CCN(C)CC3)cc2n1,RPS6KA6 C-terminal kinase domain,cell-free assay,,competition with immobilised ligand,1 µM,remaining binding,100%
C[C@@H]1CCN(C(=O)CC#N)C[C@@H]1N(C)c1ncnc2[nH]ccc12,RPS6KA6,cell-free assay,inhibitor,,0.5 µM,remaining signal,98.1%
O=C(N[C@H]1CCCCC/C=C\C2C[C@@]2(C(=O)O)NC(=O)[C@@H]2C[C@@H](Oc3ccncc3)CN2C1=O)OC1CCCC1 (stereo partly shown),RPS6KA6 N-terminal kinase domain,binding,,competition with immobilised ligand,1 µM,remaining binding,60%
CNC(=O)c1cc(Oc2ccc(NC(=O)Nc3ccc(Cl)c(C(F)(F)F)c3)cc2)ccn1,RPS6KA6,enzyme activity,inhibitor,,10 µM,inhibition,-16%
Nc1nc(Nc2ccc(S(N)(=O)=O)cc2)nn1C(=O)c1c(F)cccc1F,RPS6KA6,cell-free assay,,,0.5 µM,remaining signal,24.7%
O=C(NS(=O)(=O)c1ccc(NCC2CCOCC2)c([N+](=O)[O-])c1)c1ccc(N2CCN(Cc3ccc(C(F)(F)F)cc3-c3ccc(Cl)cc3)CC2)cc1Oc1cnc2[nH]ccc2c1,RPS6KA6 N-terminal kinase domain,cell-free assay,,competition with immobilised ligand,1 µM,remaining binding,100%
CN(CCCC(F)(F)F)c1nccc(-c2cnn3ncccc23)n1,RPS6KA6 N-terminal kinase domain,binding,,competition with immobilised ligand,1 µM,remaining binding,100%
CC1(C)NC(=O)c2[nH]c3c(Cl)c(Cl)ccc3c2C1C#N (stereo not shown),RPS6KA6,thermal stability,,DSF,10 µM,ΔTm,2.2 °C
c1cnn2ncc(-c3ccnc(N4CCC45COC5)n3)c2c1,RPS6KA6 N-terminal kinase domain,binding,,competition with immobilised ligand,1 µM,remaining binding,58%
CCC(=N\O)/C(C)=C/c1ccc(F)cc1,RPS6KA6 C-terminal kinase domain,cell-free assay,,competition with immobilised ligand,1 µM,remaining binding,94%
